According to ChEMBL document CHEMBL4334433, “BIM-46174 fragments as potential ligands of G proteins” (Medchemcomm, 2019):
The source made the active and inactive calls. The rule behind the calls is not given here.

Columns and labels:
Type in all cases: cell-based
[1] = biological target: T1, Guanine nucleotide-binding protein G(q) subunit alpha (Homo sapiens) (UniProt P50148); assay: Inhibition of Galpha-q in human HEK293 cells assessed as reduction in CCh-induced IP1 accumulation at 100 uM preincubated for 2 hrs followed by CCh stimulation and measured after 35 mins by time resolved fluorescence assay
T1 sequence (whole entry): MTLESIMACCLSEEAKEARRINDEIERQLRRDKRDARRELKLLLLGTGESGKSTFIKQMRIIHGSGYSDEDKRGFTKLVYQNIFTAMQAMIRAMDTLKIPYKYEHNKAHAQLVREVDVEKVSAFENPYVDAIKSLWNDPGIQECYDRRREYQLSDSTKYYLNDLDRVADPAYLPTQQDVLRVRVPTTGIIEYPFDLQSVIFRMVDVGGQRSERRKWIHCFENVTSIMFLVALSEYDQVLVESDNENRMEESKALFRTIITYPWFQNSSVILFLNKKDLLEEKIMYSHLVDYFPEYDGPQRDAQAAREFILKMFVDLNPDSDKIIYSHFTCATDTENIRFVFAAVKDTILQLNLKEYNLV
Procedure, shortened: (§1)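 HEK293 wt cells were grown in DMEM with 10% FBS and penicillin/streptomycin at 37 °C and 5% CO2. Cells were plated at 60,000 per well and pre-incubated 15 min at 37 °C. Compound was added in stimulation buffer for 2 h at 37 °C, followed by buffer containing 100 µM carbachol (concentration in the added buffer) for 35 min. IP1 was read by HTRF (620/665 nm ratio).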

HEK293 = assay: Cytotoxicity against human HEK293 cells assessed as reduction in cell viability at 100 uM incubated for 22 hrs by CellTiter-BlueTM cell viability assay; conditions: hek293, 22 h
Procedure, shortened: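 HEK293 cells were seeded at 25,000 per well on poly-D-lysine and grown overnight, then exposed to compound for 22 h. CellTiter-Blue reagent was added for a further 2 h, and resorufin fluorescence was read at excitation 560 nm and emission 590 nm.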

[2] = biological target: T1, Guanine nucleotide-binding protein G(q) subunit alpha (Homo sapiens); assay: Inhibition of Galpha-q in human HEK293 cells harbouring PL3alpha mutant assessed as reduction in CCh-induced IP1 accumulation preincubated for 2 hrs followed by CCh stimulation and measured after 35 mins by time resolved fluorescence assay
[3] = biological target: T1, Guanine nucleotide-binding protein G(q) subunit alpha (Homo sapiens); assay: Inhibition of Galpha-q in human HEK293 cells assessed as reduction in CCh-induced IP1 accumulation preincubated for 2 hrs followed by CCh stimulation and measured after 35 mins by time resolved fluorescence assay; procedure, shortened: as §1

| Structure (SMILES) | inhibition [1] | Activity (HEK293) | inhibition [2] | inhibition [3] |
| --- | --- | --- | --- | --- |
| O=C1Cn2cc(-c3ccccc3)nc2[C@H](CC2CCCCC2)CN1 | inactive | Non-Toxic | – | – |
| N[C@@H](CS)C(=O)N1CCn2cc(-c3ccccc3)nc2[C@@H]1CC1CCCCC1 | Active | Toxic | – | – |
| N[C@@H](CS)C(=O)N1CCNC(=O)[C@@H]1CC1CCCCC1 | inactive | Non-Toxic | – | – |
| O=C1Cn2cc(-c3ccccc3)nc2CCN1 | inactive | Non-Toxic | – | – |
| N[C@@H](CS)C(=O)N1CCNC(=O)C1 | inactive | Non-Toxic | – | – |
| O=C1CCn2cc(-c3ccccc3)nc2[C@H](CC2CCCCC2)N1 | inactive | Non-Toxic | – | – |
| O=C1Cn2cc(-c3ccccc3)nc2[C@H](CC2CCCCC2)N1 | inactive | Non-Toxic | – | – |
| O=C1CCn2cc(-c3ccccc3)nc2CN1 | inactive | Non-Toxic | Active | Dose-dependent effect |
| O=C1Cn2cc(-c3ccccc3)nc2CN1 | inactive | Non-Toxic | Active | Dose-dependent effect |
